Measurements: publication PMC4765894 (Journal of Medicinal Chemistry, 2015)
“Also recorded” adds a separate entry of the source.

How the values were obtained:
HIF-1 = assay: Dual luciferase-reporter assay; assay type: cell-based, human; conditions: HEK-293T, 24 h; for IC50: Homo sapiens
How it was run: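 HEK-293T seeded at 5 × 10^3 cells/well, attached 24 h, then transiently co-transfected with a firefly reporter carrying five HRE copies from the human VEGF promoter and a Renilla plasmid (pRL-SV40). Cells were then exposed to serially diluted test compound under 1% O2 for 24 h. Dual-Glo firefly read, then Stop & Glo Renilla read (10 min each). Firefly normalized to Renilla; three independent experiments.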

HIF-1α [1] = assay: Western blot of HIF-1α expression in HEK-293T cells under hypoxia; assay type: cell-based, human; conditions: 1 μM, hypoxia (1% O2), 24 h
How it was run: (§1)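 HEK-293T cells were held under hypoxia (1% O2) for 24 h with or without test compound at 1 μM, with a normoxic comparison. Total protein lysates were resolved by SDS-PAGE and transferred to nitrocellulose. Membranes were blocked 30 min at room temperature in 5% skim milk/TBS-0.1% Tween-20, then given primary antibody overnight at 4 °C and HRP secondary 1 h at room temperature. Detection was chemiluminescent, with β-actin as internal control.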

[2] = test system: cyclin-dependent kinase 6 (Cdk6); assay: Western blot of Cdk6; assay type: cell-based, human; conditions: 1 μM, hypoxic conditions, 24 h
How it was run: as §1

HIF-1β = assay: Western blot of HIF-1β expression in HEK-293T cells under hypoxia; assay type: cell-based, human; conditions: 1 μM, 24 h
How it was run: as §1

VEGF mRNA = assay: Real-time PCR of VEGF mRNA under hypoxia; assay type: cell-based, human; conditions: 1 μM, hypoxic conditions, 24 h, normalized against β-actin
How it was run: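 Cells were given test compound at 1 μM under hypoxic conditions for 24 h, with normoxic and hypoxic controls. Total RNA was extracted with TRIzol and cDNA made with MMLV reverse transcriptase. SYBR Green real-time PCR used 10-fold diluted cDNA and gene-specific primers: 2 min 50 °C, 10 min 95 °C, then 40 cycles of 15 s 95 °C and 1 min 60 °C. Mean CT values were normalized to β-actin; triplicate runs, averaged.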

VEGF secretion = conditions: cited from earlier work
HIF-1α [3] = conditions: 4T1 cells, hypoxic conditions, concentrations between 10 and 100 nM; cited from earlier work

SMILES | IC50 (HIF-1) | expression level of HIF-1α (HIF-1α [1]) | protein level of Cdk6 [2] | regulation of HIF-1β (HIF-1β) | other results
COc1ccc(C(=O)COc2cc(C(=O)[C@@H](C)Oc3ccc([C@H]4O[C@H](c5ccc(O[C@H](C)C(=O)c6ccc(OC)c(OCC(=O)c7ccc(OC)c(OC)c7)c6)c(OC)c5)[C@H](C)[C@H]4C)cc3OC)ccc2OC)cc1OC [MA02] | > 10000 µM | – | – | – | HIF-1 inhibitory activity in luciferase assay (in words) (HIF-1; hypoxia (1% O2)): almost inactive
COc1ccc([C@@H](O)[C@@H](C)Oc2ccc([C@H]3O[C@H](c4ccc(OC)c(OC)c4)[C@H](C)[C@H]3C)cc2OC)cc1OC [MA04, 4-O-methylsaucerneol] | – | significantly down-regulated; also recorded: inhibit the expression | decreased | did not regulate | VEGF mRNA levels (VEGF mRNA): significantly reduced
COc1ccc(C(=O)COc2ccc([C@H]3O[C@H](c4ccc(OCC(=O)c5ccc(OC)c(OC)c5)c(OC)c4)[C@H](C)[C@H]3C)cc2OC)cc1OC [MA07] | – | significantly down-regulated; also recorded: inhibit the expression | decreased | did not regulate | –
COc1cc([C@H]2O[C@H](c3ccc(O[C@H](C)C(=O)c4ccccc4)c(OC)c3)[C@H](C)[C@H]2C)ccc1O[C@H](C)C(=O)c1ccccc1 [MA11] | – | significantly down-regulated; also recorded: inhibit the expression | decreased | did not regulate | –
C#CCOc1cc(C(=O)[C@@H](C)Oc2ccc([C@H]3O[C@H](c4ccc(O[C@H](C)C(=O)c5ccc(C6(C(F)(F)F)N=N6)cc5)c(OC)c4)[C@H](C)[C@H]3C)cc2OC)ccc1OC [MA13] | 0.73 µM | – | – | – | –
COc1ccc(C(=O)[C@@H](C)Oc2ccc([C@H]3O[C@H](c4ccc(O[C@H](C)C(=O)c5ccc(C6(C(F)(F)F)N=N6)cc5)c(OC)c4)[C@H](C)[C@H]3C)cc2OC)cc1OCCOCCOCCNC(=O)CCCC[C@@H]1SC[C@@H]2NC(=O)N[C@@H]21 [MA14] | 2.32 µM | – | – | – | –
COc1ccc([C@@H](O)[C@@H](C)Oc2ccc([C@H]3O[C@H](c4ccc(O[C@H](C)[C@H](O)c5ccc(OC)c(OC)c5)c(OC)c4)[C@H](C)[C@H]3C)cc2OC)cc1OC [compound 1, manassantin A, reference compound] | 0.011 ± 0.003 µM | inhibit the expression | – | did not regulate | HIF-1 regulated VEGF secretion (VEGF secretion): dramatically reduced; hypoxia-induced HIF-1α expression (HIF-1α [3]): significantly inhibited
